# Measured values published in ChEMBL document CHEMBL1649306, “Arylimidamide DB766, a potential chemotherapeutic candidate for Chagas' disease treatment” (Antimicrob Agents Chemother, 2010).
# The source made the active and inactive calls. The rule behind the calls is not given here.
# How the values were obtained:
# Trypanosoma cruzi [1] = assay: Antitrypanosomal activity against Trypanosoma cruzi 956 epimastigotes after 24 hrs by light microscopy; format: functional, organism-based; conditions: Trypanosoma cruzi, 956, 24 h
# Method in brief: (§1)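 Epimastigotes from 5-day exponential cultures, 5 × 10^6 parasites/ml in LIT medium, incubated at 28°C up to 96 h with DB766 0 to 32 μM or Bz 0 to 250 μM. Counted daily in a Neubauer chamber. IC50 averaged from at least three determinations in duplicate.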
# Mus musculus [2] = assay: Toxicity in female Swiss-Webster mouse assessed as mortality at cumulative dose of 200 mg/kg, ip measured after 48 hrs; format: organism-based; design: dose 200 mg/kg, route intraperitoneal; conditions: in vivo
# Method in brief: (§2)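 Uninfected 8–10-week-old female and male Swiss Webster and C3H/He (H-2k) mice injected i.p. on day 1 every 2 h with escalating doses: 5, 15, 30, 50 and 100 mg/kg (cumulative 20, 50, 100, 200 mg/kg). Toxic and subtoxic signs inspected on days 2–3 per OECD guidelines; tolerated dose set at 48 h.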
# Trypanosoma cruzi [3] = assay: Antitrypanosomal activity against Trypanosoma cruzi RBVIII epimastigotes after 24 hrs by light microscopy; format: functional, organism-based; method in brief: as §1
# Trypanosoma cruzi [4] = assay: Antitrypanosomal activity against Trypanosoma cruzi Y bloodstream forms infected in Swiss-Webster mouse assessed as decrease in parasite load at 100 mg/kg/day, po administered 5 days postinfection for 10 alternate days measured after 31 days; format: functional; design: scale not given: the % may be the effect or the level left
# Method in brief: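 Male Swiss mice infected with 10^4 Y strain bloodstream forms and treated every other day with 100 mg/kg/day, reference drug by gavage. Parasitemia measured by the Pizzi-Brener method.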
# Trypanosoma cruzi [5] = assay: Antitrypanosomal activity against Trypanosoma cruzi 958 epimastigotes after 24 hrs by light microscopy; format: functional, organism-based; conditions: Trypanosoma cruzi, 958, 24 h; method in brief: as §1
# Mus musculus [6] = assay: Hepatotoxicity against Swiss-Webster mouse assessed as GPT at 100 mg/kg/day measured after 14 days postinfection; format: toxicity, organism-based; conditions: in vivo, 336 h
# Trypanosoma cruzi [7] = assay: Antitrypanosomal activity against Trypanosoma cruzi Y bloodstream forms infected in Swiss-Webster mouse assessed as decrease in parasite load at 100 mg/kg/day, po administered 8 days postinfection measured on day 2; format: functional, organism-based
# Method in brief: (§3)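 Male Swiss mice infected i.p. with 10^4 Y strain bloodstream forms. Given 0.2 ml i.p. at 5 and 8 dpi, or daily for 10 days from 5 dpi; reference drug given by gavage. Parasitemia measured by the Pizzi-Brener method, cumulative mortality checked daily to 120 dpi, n ≥ 6 per group.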
# Trypanosoma cruzi [8] = assay: Antitrypanosomal activity against Trypanosoma cruzi 875 epimastigotes after 24 hrs by light microscopy; format: functional, organism-based; conditions: Trypanosoma cruzi, 875, 24 h; method in brief: as §1
# Trypanosoma cruzi [9] = assay: Antitrypanosomal activity against Trypanosoma cruzi Y infected in Swiss-Webster mouse assessed as decrease in parasite-induced weight loss at 100 mg/kg/day, ip administered 5 days post-infection for 10 consecutive days measured on day 120; format: functional, organism-based
# Method in brief: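 Body weight of infected, treated mice followed from 0 to 120 dpi.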
# Mus musculus [10] = assay: Hepatotoxicity in Swiss-Webster mouse assessed as effect on GPT level at 50 mg/kg/day, ip administered 21 days postinfection measured on day 120; format: toxicity, organism-based; design: route intraperitoneal; conditions: in vivo, 504 h
# Trypanosoma cruzi [11] = assay: Antitrypanosomal activity against Trypanosoma cruzi Y epimastigotes after 24 hrs by light microscopy; format: functional, organism-based; method in brief: as §1
# Trypanosoma cruzi [12] = assay: Antitrypanosomal activity against Trypanosoma cruzi Columbian bloodstream forms infected in C3H mouse assessed as survival of mouse at 100 mg/kg/day, ip administered 5 days postinfection for 10 consecutive days measured after 31 days; format: functional; conditions: route intraperitoneal
# Method in brief: (§4)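 Male C3H/He (H-2k) mice infected i.p. with 5 × 10^3 Colombian-strain bloodstream trypomastigotes; only parasitemia-positive mice grouped (n ≥ 6). DB766 100 mg/kg/day given i.p. (0.1 ml) or by gavage (0.1 ml), daily for 10 treatments. Parasitemia by Pizzi-Brener method; mortality checked daily, expressed as cumulative percentage.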
# Mus musculus [13] = assay: Toxicity in male Swiss-Webster mouse assessed as mortality at cumulative dose of 200 mg/kg, ip measured after 48 hrs; format: organism-based; design: dose 200 mg/kg, route intraperitoneal; conditions: in vivo; method in brief: as §2
# Mus musculus [14] = assay: Cytotoxicity against Swiss-Webster mouse assessed as effect on creatine kinase at 100 mg/kg/day measured after 14 days postinfection; format: organism-based; conditions: in vivo, 336 h
# Mus musculus [15] = assay: Toxicity in male Swiss-Webster mouse assessed as weight loss at cumulative dose of 200 mg/kg, ip measured after 48 hrs; format: organism-based; design: dose 200 mg/kg, route intraperitoneal; conditions: in vivo
# Method in brief: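 Acute toxicity in 8–10-week-old Swiss Webster mice. i.p. injections every 2 h of 5, 15, 30, 50 and 100 mg/kg (cumulative 200 mg/kg) on day 1. Toxic and subtoxic signs inspected on days 2 and 3 per OECD guidelines; outcome read 48 h after injection.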
# Trypanosoma cruzi [16] = assay: Antitrypanosomal activity against Trypanosoma cruzi Columbian bloodstream forms infected in C3H mouse assessed as decrease in parasite load at 100 mg/kg/day, ip administered 5 days postinfection for 10 consecutive days measured after 31 days; format: functional; design: scale not given: the % may be the effect or the level left; conditions: route intraperitoneal
# Method in brief: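 C3H/He mice infected i.p. with 10^3 or 5 × 10^3 Colombian strain bloodstream forms. Treated daily for 10 days with 0.1 ml i.p. or by gavage, reference drug given by gavage. Parasitemia measured by the Pizzi-Brener method; n ≥ 6 parasitemic mice per group.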
# Trypanosoma cruzi [17] = assay: Antitrypanosomal activity against Trypanosoma cruzi Columbian bloodstream forms infected in C3H mouse assessed as decrease in parasite load at 100 mg/kg/day, ip administered 21 days postinfection measured on day 46; format: functional, organism-based
# Method in brief: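 C3H/He mice infected i.p. with 10^2 Colombian strain bloodstream forms. Treatment started at parasitemia onset (21 dpi) with daily doses for 10 treatments, 0.1 ml i.p. Parasitemia measured by the Pizzi-Brener method; n ≥ 6 parasitemic mice per group.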
# Mus musculus [18] = assay: Toxicity in […](H-2k) mouse assessed as mortality at cumulative dose of 200 mg/kg, ip measured after 48 hrs; format: organism-based; design: dose 200 mg/kg, route intraperitoneal; conditions: in vivo; method in brief: as §2
# Mus musculus [19] = assay: Hepatotoxicity in Swiss-Webster mouse assessed as increased GPT level at 100 mg/kg/day, ip administered 21 days postinfection measured on day 120; format: toxicity, organism-based; design: route intraperitoneal; conditions: in vivo, 504 h
# Trypanosoma cruzi [20] = assay: Antitrypanosomal activity against Trypanosoma cruzi Columbian bloodstream forms infected in C3H mouse assessed as survival of mouse at 100 mg/kg/day, po administered 5 days postinfection for 10 consecutive days measured after 31 days; format: functional; method in brief: as §4
# Trypanosoma cruzi [21] = assay: Antitrypanosomal activity against Trypanosoma cruzi 960 epimastigotes after 24 hrs by light microscopy; format: functional, organism-based; conditions: Trypanosoma cruzi, 960, 24 h; method in brief: as §1
# Trypanosoma cruzi [22] = assay: Antitrypanosomal activity against Trypanosoma cruzi 855 epimastigotes after 24 hrs by light microscopy; format: functional, organism-based; conditions: Trypanosoma cruzi, 855, 24 h; method in brief: as §1
# Mus musculus [23] = assay: Cardiotoxicity in […] mouse assessed as effect on heart rate level at 100 mg/kg/day, po; format: toxicity, organism-based; design: route oral; conditions: in vivo
# Method in brief: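 Colombian strain, 5 × 10³ bloodstream forms i.p. into male C3H/He mice; 100 mg/kg/day given i.p. or by gavage (0.1 ml) daily for 10 doses from parasitemia onset. Mice sedated with diazepam (20 mg/kg i.p.), supine; eight-lead ECG from subcutaneous limb needle electrodes plus precordial lead II. Signal-averaged ECG; heart rate as beats per minute.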
# Trypanosoma cruzi [24] = assay: Antitrypanosomal activity against Trypanosoma cruzi MS1523 epimastigotes after 24 hrs by light microscopy; format: functional, organism-based; conditions: MS1523, 24 h; method in brief: as §1
# Mus musculus [25] = assay: Hepatotoxicity in Swiss-Webster mouse assessed as effect on GPT level at 25 mg/kg/day, ip administered 21 days postinfection measured on day 120; format: toxicity, organism-based; design: route intraperitoneal; conditions: in vivo, 504 h
# Trypanosoma cruzi [26] = assay: Antitrypanosomal activity against Trypanosoma cruzi Y bloodstream forms infected in Swiss-Webster mouse assessed as survival of mouse at 100 mg/kg/day, ip administered 8 days postinfection measured on day 120; format: functional, organism-based; method in brief: as §3
# Mus musculus [27] = assay: Toxicity in […](H-2k) mouse assessed as effect on creatine kinase level at 100 mg/kg/day, po; format: organism-based; design: route oral; conditions: in vivo
# [28] = Toxicity in […](H-2k) mouse assessed as mortality at cumulative dose of 100 mg/kg, po measured after 48 hrs; format: organism-based; design: dose 100 mg/kg, route oral; conditions: in vivo, read-out: Activity
# Trypanosoma cruzi [29] = assay: Antitrypanosomal activity against bloodstream forms of Trypanosoma cruzi CL after 24 hrs by light microscopy in presence of 50% mouse blood; format: functional, organism-based
# Method in brief: (§5)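 Bloodstream trypomastigotes kept at 4°C for 24 h in freshly isolated 50% mouse blood with serial dilutions (up to 32 μM). Motile live parasites counted in a Neubauer chamber by light microscopy; IC50 calculated as concentration reducing parasite number by 50%.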
# Trypanosoma cruzi [30] = assay: Antitrypanosomal activity against bloodstream forms of Trypanosoma cruzi YuYu after 24 hrs by light microscopy in presence of 50% mouse blood; format: functional, organism-based; method in brief: as §5
# Trypanosoma cruzi [31] = assay: Antitrypanosomal activity against bloodstream forms of Trypanosoma cruzi Y after 24 hrs by light microscopy in presence of 50% mouse blood; format: functional, organism-based; method in brief: as §5
# Trypanosoma cruzi [32] = assay: Antitrypanosomal activity against bloodstream forms of Trypanosoma cruzi Columbian after 24 hrs by light microscopy in presence of 50% mouse blood; format: functional, organism-based; method in brief: as §5
smiles,measurement,setting,value
O=C(Cn1ccnc1[N+](=O)[O-])NCc1ccccc1 [BENZNIDAZOLE],IC50,Trypanosoma cruzi [1],3.96 µM
same,IC90,Trypanosoma cruzi [1],20.4 µM
same,Activity,Mus musculus [2],Non-toxic
same,IC50,Trypanosoma cruzi [3],5.06 µM
same,IC90,Trypanosoma cruzi [3],35.7 µM
same,Activity,Trypanosoma cruzi [4],79.4%
same,IC50,Trypanosoma cruzi [5],13.7 µM
same,IC90,Trypanosoma cruzi [5],58.3 µM
same,Activity,Mus musculus [6],Non-toxic
same,Activity,Trypanosoma cruzi [7],inactive
same,IC50,Trypanosoma cruzi [8],7.9 µM
same,IC90,Trypanosoma cruzi [8],196 µM
same,Activity,Trypanosoma cruzi [9],Active
same,Activity,Mus musculus [10],Non-toxic
same,IC50,Trypanosoma cruzi [11],7.65 µM
same,IC90,Trypanosoma cruzi [11],86.6 µM
same,Activity,Trypanosoma cruzi [12],99%
same,Activity,Mus musculus [13],Non-toxic
same,Activity,Mus musculus [14],Non-toxic
same,Activity,Mus musculus [15],7%
same,Activity,Trypanosoma cruzi [16],100%
same,Activity,Trypanosoma cruzi [17],inactive
same,Activity,Mus musculus [18],Non-toxic
same,Activity,Mus musculus [19],Toxic
same,Activity,Trypanosoma cruzi [20],100%
same,IC50,Trypanosoma cruzi [21],6.44 µM
same,IC90,Trypanosoma cruzi [21],38.2 µM
same,IC50,Trypanosoma cruzi [22],12.6 µM
same,IC90,Trypanosoma cruzi [22],226 µM
same,Activity,Mus musculus [23],Non-toxic
same,IC50,Trypanosoma cruzi [24],5.3 µM
same,IC90,Trypanosoma cruzi [24],30.6 µM
same,Activity,Mus musculus [25],Non-toxic
same,Activity,Trypanosoma cruzi [26],inactive
same,Activity,Mus musculus [27],68%
same,mortality at 48 h,[28],100%
N=C(N)c1ccc(-c2ccc(-c3ccc(C(=N)N)cc3)o2)cc1 [FURAMIDINE],IC50,Trypanosoma cruzi [29],> 32 µM
same,IC50,Trypanosoma cruzi [30],> 32 µM
same,IC50,Trypanosoma cruzi [31],> 32 µM
same,IC50,Trypanosoma cruzi [32],> 32 µM
